# From PubChem BioAssay
# HNF4A DNA FP – change in binding of human HNF4 alpha to DNA. P41235. HNF4a-FITC DNA binding, fluorescence polarization, 1 h. activity change, % at 10 µM. 0.3% of 360,000 active. AID 1224865; in the data active = activity change above about 30%, passing the limit was not always enough
# Rpn11 block – Rpn11 (human) deubiquitinase inhibition | 0.59% of 360,000 active | AID 588493 | O00487 | human 26S proteasome, Ub4-pepOG fluorescence polarization; 20S core pre-blocked with epoxomicin | inhibition, % at 20 µM;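 active = inhibition at 20 µM, scaled to each plate's controls, above about 33%, limit read from the data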
# CSN deneddyl inh – blocks human CSN-mediated cullin deneddylation | Q92905 | Purified CSN, SCF-Nedd8-OG deneddylation, fluorescence polarization | inhibition, % at 12.5 µM | 0.38% of 360,000 active | AID 651999;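 active = pattern-corrected inhibition above about 35%, with an unprinted fluorescence ratio check between 0.5 and 1.5, limit read from the data, passing the limit was not always enough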
#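 Material: human Csn5 produced in HEK293T cells; Input: enzyme 0.24 nM; Reagent: SCFSkp2-Nedd8OG substrate at 10 nM final; Dosing: 12.5 µM compound; Incubation: 90 min reaction at room temperature; Detection: fluorescence polarization of the substrate; Evaluation: % inhibition of substrate cleavage by Csn5; Control set: substrate-only high control, full reaction low control.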
# NadD block – NadD (S. aureus) enzyme inhibition; purified NadD enzyme, colorimetric absorbance read-out; inhibition, % at 20 µM; 0.78% of 360,000 active; in the data active = inhibition above about 26%
# PP1 counter – PP1-alpha (human) inhibition in PP5 counter-screen. P62136. purified PP1alpha, OMFP fluorescence. inhibition, % at 6.7 µM. 0.9% of 320,000 active;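 active = inhibition above the mean inhibition of all tested compounds plus 3 SD, computed separately for each screening campaign, cut at about 15% in these data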
# TPT1 inh – C. albicans TPT1 enzyme inhibition; recombinant caTPT1, FP RNA substrate dephosphorylation; inhibition, % at 5 µM; 0.81% of 300,000 active;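 active = inhibition above the mean of all tested compounds plus 3 SD, set per screening campaign, cut at about 24% in these data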
# PP1 inh confirm – confirmation of human PP1 phosphatase inhibitors; shares compounds with PP1 counter; purified PP1alpha, OMFP substrate fluorescence; inhibition, % at 6.7 µM; 52% of 1,900 active; AID 2358;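 active = mean PP1 inhibition above a set limit taken from the earlier primary screen, cut at about 15% in these data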
# PP5 inh counter – inhibits human PP5 phosphatase in PP1 counter-screen; inhibition, % at 6.7 µM; 4% of 1,900 active; purified PP5c, OMFP fluorescence; shares compounds with PP1 counter; AID 2360;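 active = mean PP5 inhibition over triplicate wells above about 9.5% taken from the earlier PP1 screen, limit read from the data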
# Target sequence (P53041 whole entry, looked up): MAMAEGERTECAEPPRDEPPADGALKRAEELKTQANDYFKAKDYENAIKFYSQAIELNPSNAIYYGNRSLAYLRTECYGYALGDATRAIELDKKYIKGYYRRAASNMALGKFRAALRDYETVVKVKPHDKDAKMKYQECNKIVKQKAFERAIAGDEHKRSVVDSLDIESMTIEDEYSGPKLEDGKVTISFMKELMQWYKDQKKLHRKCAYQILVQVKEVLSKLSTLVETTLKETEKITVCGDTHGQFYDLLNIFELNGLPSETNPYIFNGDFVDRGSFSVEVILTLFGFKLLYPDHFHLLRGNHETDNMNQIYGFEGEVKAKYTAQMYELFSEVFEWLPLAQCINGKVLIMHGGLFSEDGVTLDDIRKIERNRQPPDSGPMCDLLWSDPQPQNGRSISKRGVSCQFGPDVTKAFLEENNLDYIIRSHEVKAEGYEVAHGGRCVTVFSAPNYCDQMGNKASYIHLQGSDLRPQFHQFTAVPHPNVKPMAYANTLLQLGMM
# Numbers stand for hits; 0 = inactive; - = no result given. Shown are actives, neighbours in structure and some others; about 2.7% of the full set was active somewhere.
SMILES,HNF4A DNA FP,Rpn11 block,CSN deneddyl inh,NadD block,PP1 counter,TPT1 inh,PP1 inh confirm,PP5 inh counter
Cc1cc(C(=O)COC(=O)CC2Sc3ccccc3NC2=O)c(C)n1-c1ccccc1 (centres undefined),0,0,0,0,22.5,0,0,0
CN(C)/C=C1/C(=O)N(c2ccc([N+](=O)[O-])cc2)N=C1c1ccccc1,-,-,-,-,20,0,0,0
O=C1c2c(O)cccc2Cc2cccc(O)c21,0,0,0,0,35,0,29,0
COc1cc(Br)cc(/C=N/NC(=O)Cc2ccccc2)c1O,0,0,0,0,19,0,0,0
Cc1ccc(NC(=O)C2C3CCC(O3)C2C(=O)O)cc1C (centres undefined),0,0,0,0,81,0,22,43
O=C(Cc1ccc(Cl)cc1)Nc1ccc(NC(=O)c2ccccc2)cc1,0,0,0,0,0,0,-,-
CCC(=O)OC1(C)C(=O)C=C2C=C(c3ccc(C#N)cc3)OC=C2C1=O (centres undefined),0,0,0,0,0,0,-,-
Cc1cccc(C)c1NC(=O)C(c1ccncc1)n1c(=O)c(-c2cc3ccccc3[nH]2)nc2ccccc21 (centres undefined),0,-,0,-,-,-,-,-
O=C(Nc1nc(-c2ccccn2)cs1)C1CC(=O)N(c2ccc3c(c2)OCCO3)C1 (centres undefined),0,0,0,0,44.9,0,55.5,0
Cc1ccc(CC(=O)Nc2nnc(-c3ccc(F)cc3)o2)c(C)c1,0,0,0,0,0,0,-,-
O=C(CCN1C(=O)/C(=C/c2ccc(F)cc2)SC1=S)NNC(=O)c1ccncc1,0,0,0,0,0,0,-,-
O=C(O)C1C2CCC(O2)C1C(=O)Nc1ccc(O)cc1 (centres undefined),0,0,0,0,27,0,0,18
O=C(c1ccco1)N1CCN(c2ncnc3c2nnn3Cc2ccccc2Cl)CC1,0,0,0,0,40.9,0,43.7,0
CCN(c1ccccc1)S(=O)(=O)c1ccc(C(=O)Nc2cccc(C)n2)cc1,0,0,0,0,0,-,-,-
Cc1cc(NC(=O)CSc2nnc(NCc3ccccc3)s2)no1,0,0,0,0,0,0,-,-
COc1ccc(OCC(CO)N2CCN(c3ccccc3)CC2)cc1 (centres undefined),0,0,0,0,-,-,-,-
C/C(=N\NC(=O)COc1ccc(C)cc1C(C)C)c1ccc(-n2ccnc2)cc1,0,0,0,0,18,0,17,0
CCn1c(SCC(=O)c2ccc3c(c2)Cc2ccccc2-3)nnc1-c1ccc(N)cc1,0,0,0,0,20.7,0,20.4,0
COc1ccc(CNC(=O)C2CCN(C(=O)Cc3ccccc3)CC2)cc1,0,0,0,0,0,0,-,-
COc1ccc(-c2cc(C(=O)Nc3c(C)n(C)n(-c4ccccc4)c3=O)c3ccccc3n2)cc1,0,0,0,0,0,0,-,-
COc1cccc(C2C3=C(N=c4s/c(=C\c5ccc(OCC(=O)O)cc5)c(=O)n42)c2ccccc2CC3)c1 (centres undefined),-,-,-,-,22.5,0,0,0
O=C1CC(N2C(=O)/C(=C/C=C/c3ccccc3)SC2=S)C(=O)N1c1ccccc1 (centres undefined),0,-,0,0,24,78,0,0
COc1ccc(CN2CCNC(=O)C2CC(=O)NCC2CCOCC2)c(F)c1 (centres undefined),0,0,0,0,0,0,-,-
O=C(COc1ccccc1)N1CCN(c2ccccc2)CC1,0,0,0,0,0,0,-,-
O=C1NC(=O)C(Cc2ccc(Cl)cc2)(c2ccccc2)N1 (centres undefined),0,0,0,0,-,-,-,-
SMILES,HNF4A DNA FP,Rpn11 block,CSN deneddyl inh,NadD block,PP1 counter,TPT1 inh,PP1 inh confirm,PP5 inh counter
COc1ccccc1Nc1nnc(SCC(=O)Nc2cc(C)on2)s1,0,0,0,0,19.2,0,0,0
Cc1ccc(-c2nc3ccc(Br)cn3c2CC(C)(C)C)cc1,0,0,0,0,-,-,-,-
C=CCOC(=O)C1=C(C)NC(SCC(=O)Nc2ccc(C)c(Cl)c2)=C(C#N)C1c1ccco1 (centres undefined),0,0,0,0,19,0,0,0
c1ccc(CNc2nc(-c3ccccn3)nc3ccccc23)cc1,0,0,0,0,39,0,40,0
COc1ccccc1N1CCN(S(=O)(=O)c2cn(C)nc2C)CC1,0,0,0,0,0,0,-,-
CCOC(=O)c1sc2ncc([N+](=O)[O-])cc2c1N,0,0,0,0,0,0,-,-
COc1ccc(C(=O)Nc2nc(-c3cccs3)cs2)cc1,0,0,0,0,0,0,-,-
COc1ccc(C2C(C(=O)c3cccs3)=C(O)C(=O)N2CCN2CCOCC2)c(OC)c1 (centres undefined),0,0,0,0,0,0,-,-
O=C(CSc1nc2ccccc2c(=O)n1Cc1ccccc1)Nc1ccc(Br)cc1C(=O)O,0,0,0,0,19.9,0,15.2,0
CCOc1ccc2c(c1)C(NC(C)=O)C(=O)N2CCN1CCOCC1 (centres undefined),0,0,0,0,-,-,-,-
COc1ccc(NC(=O)CSc2nnnn2C2CC3C=CC2C3)cc1 (centres undefined),0,0,0,0,0,0,-,-
CCCOc1ccc(/C(O)=C2/C(=O)C(=O)N(c3ccccn3)C2c2ccc(OC)cc2)cc1C (centres undefined),0,0,0,0,31,0,23,0
O=C(Nc1nnc(-c2cccs2)o1)c1cccc(Oc2ccccc2)c1,0,0,0,0,28.7,0,29.0,0
Cc1ccc(C)c(C(C)NC(=O)C2C3CCC(O3)C2C(=O)O)c1 (centres undefined),-,-,-,-,80,0,33,43
Cc1cc(N)ccc1N1CCCC1,0,90,0,70,21,0,0,0
Cc1ccc(N(C)S(=O)(=O)c2cccc(C(=O)N3CCN(Cc4ccccc4)CC3)c2)cc1,0,0,0,0,-,-,-,-
COc1ccc(-c2csc(NC(=O)c3ccccc3NS(=O)(=O)c3ccc(F)c(F)c3)n2)cc1,0,0,0,0,27.2,0,24.2,0
CCCCCC(=O)Nc1cc(S(=O)(=O)N2CCOCC2)ccc1Oc1ccc(OCC)cc1,0,0,0,0,0,0,-,-
CCN(CC)S(=O)(=O)c1cccc(C(=O)N/N=C/c2ccc(O)c(O)c2O)c1,0,0,0,0,20,0,33,0
COc1cc(/C=C2\SC(=S)NC2=O)ccc1OS(=O)(=O)c1ccccc1,-,-,-,-,19,0,21,0
COc1ccc(S(=O)(=O)c2c(N)n(Cc3ccco3)c3nc4ccccc4nc23)cc1,0,0,0,34,19,0,0,0
O=C(CC1S/C(=N/N=C/c2c[nH]c3ccc(OCc4ccccc4)cc23)NC1=O)Nc1ccccc1 (centres undefined),0,0,0,0,23.7,0,24.4,0
O=C1CC(/C=C/c2ccco2)=Nc2ccccc2N1,0,0,0,0,0,0,-,-
CCN(CC(=O)Nc1cc(S(=O)(=O)N2CCOCC2)ccc1C)Cc1ccccc1,0,0,0,0,0,0,-,-
c1ccc(CNc2nc(NCc3ccccc3)c3ccccc3n2)cc1,0,0,0,0,34,0,23,0
